The target in series [1] is Phosphatidylinositol 4,5-bisphosphate 3-kinase catalytic subunit alpha isoform (Bos taurus, UniProt P32871). As to the kind of experiment: Inhibition of GST-tagged bovine PI3K p110-alpha by SPA. In short, it runs like this: (§1)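 Radiometric SPA. Enzyme and compound (in DMSO) in 20 mM Tris-HCl pH 7.4, 160 mM NaCl, 2 mM DTT, 30 mM MgCl2, 0.4 mM EDTA, 0.4 mM EGTA. Stopped with wheat germ agglutinin-coated SPA beads in PBS, then centrifuged. IC50 is the mean of at least two determinations.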
Chain of Phosphatidylinositol 4,5-bisphosphate 3-kinase catalytic subunit alpha isoform (P32871 whole entry, canonical isoform): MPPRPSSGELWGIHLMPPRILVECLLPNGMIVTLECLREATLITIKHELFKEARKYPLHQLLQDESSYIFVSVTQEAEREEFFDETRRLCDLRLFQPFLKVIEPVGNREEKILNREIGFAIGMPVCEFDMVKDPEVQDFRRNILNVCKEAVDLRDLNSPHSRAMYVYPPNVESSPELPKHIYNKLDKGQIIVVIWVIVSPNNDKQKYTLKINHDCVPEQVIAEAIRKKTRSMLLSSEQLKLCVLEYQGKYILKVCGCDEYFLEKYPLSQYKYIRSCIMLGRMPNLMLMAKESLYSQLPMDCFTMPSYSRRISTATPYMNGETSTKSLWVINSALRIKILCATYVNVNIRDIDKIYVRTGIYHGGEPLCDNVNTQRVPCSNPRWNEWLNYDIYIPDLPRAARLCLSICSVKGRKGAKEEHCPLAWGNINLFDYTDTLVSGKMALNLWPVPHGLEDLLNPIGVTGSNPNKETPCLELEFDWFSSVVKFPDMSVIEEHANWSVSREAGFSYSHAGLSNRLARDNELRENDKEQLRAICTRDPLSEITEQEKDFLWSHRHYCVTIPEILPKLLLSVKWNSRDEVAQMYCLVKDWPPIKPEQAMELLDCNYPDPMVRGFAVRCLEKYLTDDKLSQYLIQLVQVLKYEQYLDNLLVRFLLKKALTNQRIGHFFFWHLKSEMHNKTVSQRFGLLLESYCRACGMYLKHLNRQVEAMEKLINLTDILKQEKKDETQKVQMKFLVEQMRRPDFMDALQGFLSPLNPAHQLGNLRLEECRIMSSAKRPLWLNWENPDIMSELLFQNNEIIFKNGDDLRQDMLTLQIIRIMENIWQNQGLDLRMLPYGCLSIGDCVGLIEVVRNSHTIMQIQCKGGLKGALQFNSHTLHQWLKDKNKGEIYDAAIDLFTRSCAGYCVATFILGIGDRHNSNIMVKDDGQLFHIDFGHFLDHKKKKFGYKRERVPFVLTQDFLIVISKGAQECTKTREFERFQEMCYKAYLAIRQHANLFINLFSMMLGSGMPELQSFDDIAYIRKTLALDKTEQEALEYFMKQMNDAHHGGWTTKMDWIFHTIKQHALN

The target of series [2] is Phosphatidylinositol 4,5-bisphosphate 3-kinase catalytic subunit beta isoform (Homo sapiens, UniProt P42338). The series is described as follows: Inhibition of GST-tagged human PI3K p110-beta by SPA. In short, it runs like this: as §1
Chain of Phosphatidylinositol 4,5-bisphosphate 3-kinase catalytic subunit beta isoform (P42338 whole entry, canonical isoform): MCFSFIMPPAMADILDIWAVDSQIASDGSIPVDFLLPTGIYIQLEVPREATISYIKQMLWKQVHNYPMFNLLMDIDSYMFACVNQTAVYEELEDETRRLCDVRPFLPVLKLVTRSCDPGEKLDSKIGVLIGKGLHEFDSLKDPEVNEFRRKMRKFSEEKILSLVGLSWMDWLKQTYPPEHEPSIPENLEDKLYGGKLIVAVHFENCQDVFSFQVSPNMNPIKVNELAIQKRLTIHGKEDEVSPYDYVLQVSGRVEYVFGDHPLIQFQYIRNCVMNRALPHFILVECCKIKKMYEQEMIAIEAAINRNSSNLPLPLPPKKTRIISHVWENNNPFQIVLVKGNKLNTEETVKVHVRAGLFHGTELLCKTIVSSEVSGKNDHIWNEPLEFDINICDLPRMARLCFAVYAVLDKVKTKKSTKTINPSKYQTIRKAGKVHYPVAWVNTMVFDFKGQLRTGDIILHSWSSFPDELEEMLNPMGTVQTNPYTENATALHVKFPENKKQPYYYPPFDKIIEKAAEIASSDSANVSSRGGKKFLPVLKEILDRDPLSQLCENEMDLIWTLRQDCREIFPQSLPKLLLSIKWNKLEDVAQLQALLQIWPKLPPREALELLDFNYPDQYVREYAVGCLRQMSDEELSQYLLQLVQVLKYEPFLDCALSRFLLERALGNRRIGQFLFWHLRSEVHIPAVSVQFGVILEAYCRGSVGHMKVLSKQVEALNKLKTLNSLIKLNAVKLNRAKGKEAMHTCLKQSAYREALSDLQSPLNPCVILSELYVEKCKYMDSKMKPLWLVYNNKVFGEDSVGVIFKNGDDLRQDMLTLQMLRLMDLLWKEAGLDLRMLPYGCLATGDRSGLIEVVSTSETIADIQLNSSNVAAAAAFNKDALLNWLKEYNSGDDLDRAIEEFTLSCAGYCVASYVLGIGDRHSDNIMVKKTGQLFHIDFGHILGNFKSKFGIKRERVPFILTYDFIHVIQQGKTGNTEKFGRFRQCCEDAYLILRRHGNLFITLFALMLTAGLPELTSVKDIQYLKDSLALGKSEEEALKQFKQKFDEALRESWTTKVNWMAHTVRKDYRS
Series [3] concerns the target Phosphatidylinositol 4,5-bisphosphate 3-kinase catalytic subunit gamma isoform (Homo sapiens, UniProt P48736). As to the kind of experiment: Inhibition of His-tagged PI3K p110gamma by SPA. In short, it runs like this: as §1
For series [4], the target named is Phosphatidylinositol 4-phosphate 3-kinase C2 domain-containing subunit beta (Homo sapiens, UniProt O00750). The series is described as follows: Inhibition of Glu-tagged PI3K C2-beta by SPA. In short, it runs like this:
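SPA as for the class I isoforms, but the PI3K C2β buffer is 20 mM Tris-HCl pH 7.4, 160 mM NaCl, 2 mM DTT, 5 mM MgCl2, 15 mM CaCl2, 0.4 mM EDTA. Run 120 min at room temperature. Captured on WGA-coated SPA beads. IC50 is the mean of at least two determinations.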

In series [5] the test system is HeLa. As to the kind of experiment: Suppression of tumor growth in BALB/c nu/nu mouse implanted with human HeLa cells at 25 mg/kg, ip after 2 weeks relative to control. It counts as functional. The conditions noted are these: route intraperitoneal. In a few lines: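 HeLa xenografts in nude mice, five animals per group. Dosing began when tumours reached about 100 mm³. 25 mg/kg (as free base) given ip once daily for 2 weeks, suspended in 20% hydroxypropyl-β-cyclodextrin/saline; the vehicle group served as control. Tumour volume = 1/2 × (short diameter)² × (long diameter).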

Series [6] concerns HeLa. The series is described as follows: Antiproliferative activity against human HeLa cells after 46 hrs. It counts as functional, cell-based. In short, it runs like this:
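Serum-induced proliferation. Compound (1 µL) spotted into wells, then 1×10^4 cells added. After 46 h incubation, Alamar Blue added; fluorescence read 2 h later at ex 544/em 590 nm.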

A short description of series [7]: Half life in ip dosed mouse. It counts as ADME, organism-based. The conditions noted are these: in vivo. In short, it runs like this: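 Mice dosed intraperitoneally. Plasma half-life determined by HPLC/MS/MS.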
A further series concerns A375 (human). The series is described as follows: Antiproliferative activity against human A375 cells after 46 hrs. The conditions noted are these: A375, 46 h.

Chain of Phosphatidylinositol 4-phosphate 3-kinase C2 domain-containing subunit beta (O00750 whole entry, the tested form may be a part, canonical isoform): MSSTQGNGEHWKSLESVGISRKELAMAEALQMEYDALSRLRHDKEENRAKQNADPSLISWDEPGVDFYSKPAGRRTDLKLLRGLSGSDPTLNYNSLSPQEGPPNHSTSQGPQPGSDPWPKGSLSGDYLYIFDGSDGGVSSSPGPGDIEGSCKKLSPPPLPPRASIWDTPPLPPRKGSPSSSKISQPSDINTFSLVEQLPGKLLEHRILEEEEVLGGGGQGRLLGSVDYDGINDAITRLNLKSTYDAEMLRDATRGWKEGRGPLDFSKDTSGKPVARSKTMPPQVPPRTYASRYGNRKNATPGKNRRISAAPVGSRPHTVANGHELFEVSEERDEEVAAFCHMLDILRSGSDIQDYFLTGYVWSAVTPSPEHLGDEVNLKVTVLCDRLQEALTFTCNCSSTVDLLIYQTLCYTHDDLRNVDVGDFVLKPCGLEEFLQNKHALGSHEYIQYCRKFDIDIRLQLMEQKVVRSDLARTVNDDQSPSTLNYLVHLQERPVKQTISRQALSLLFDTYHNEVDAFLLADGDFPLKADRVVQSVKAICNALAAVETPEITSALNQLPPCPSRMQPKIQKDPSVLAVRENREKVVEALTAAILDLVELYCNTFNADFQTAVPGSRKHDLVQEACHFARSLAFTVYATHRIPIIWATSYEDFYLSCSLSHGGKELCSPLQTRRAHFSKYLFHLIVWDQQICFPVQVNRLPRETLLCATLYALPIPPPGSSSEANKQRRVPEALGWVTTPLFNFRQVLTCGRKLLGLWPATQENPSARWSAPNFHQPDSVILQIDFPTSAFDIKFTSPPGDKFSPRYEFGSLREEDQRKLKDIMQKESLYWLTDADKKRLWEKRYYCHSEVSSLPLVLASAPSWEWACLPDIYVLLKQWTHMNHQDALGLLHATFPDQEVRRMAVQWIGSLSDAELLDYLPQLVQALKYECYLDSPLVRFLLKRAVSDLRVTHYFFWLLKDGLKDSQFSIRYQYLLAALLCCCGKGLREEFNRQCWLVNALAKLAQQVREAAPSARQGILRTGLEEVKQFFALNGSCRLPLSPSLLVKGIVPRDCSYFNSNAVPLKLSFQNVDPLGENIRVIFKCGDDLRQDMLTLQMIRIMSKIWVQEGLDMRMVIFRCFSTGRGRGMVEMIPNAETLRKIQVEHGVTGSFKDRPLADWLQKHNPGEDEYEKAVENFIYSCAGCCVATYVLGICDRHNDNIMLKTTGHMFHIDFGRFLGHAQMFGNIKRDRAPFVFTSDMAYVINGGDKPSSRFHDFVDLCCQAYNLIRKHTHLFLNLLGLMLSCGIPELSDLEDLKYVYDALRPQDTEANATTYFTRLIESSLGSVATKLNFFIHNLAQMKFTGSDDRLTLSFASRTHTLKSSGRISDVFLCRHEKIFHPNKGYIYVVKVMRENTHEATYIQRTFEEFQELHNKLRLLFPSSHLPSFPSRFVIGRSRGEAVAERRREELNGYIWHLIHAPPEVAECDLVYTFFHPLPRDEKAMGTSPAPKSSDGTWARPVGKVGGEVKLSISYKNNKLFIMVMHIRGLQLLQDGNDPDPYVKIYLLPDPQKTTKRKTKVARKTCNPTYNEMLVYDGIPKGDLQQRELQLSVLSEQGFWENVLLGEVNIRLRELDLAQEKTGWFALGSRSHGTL
Chain of Phosphatidylinositol 4,5-bisphosphate 3-kinase catalytic subunit gamma isoform (P48736 whole entry, the tested form may be a part, canonical isoform): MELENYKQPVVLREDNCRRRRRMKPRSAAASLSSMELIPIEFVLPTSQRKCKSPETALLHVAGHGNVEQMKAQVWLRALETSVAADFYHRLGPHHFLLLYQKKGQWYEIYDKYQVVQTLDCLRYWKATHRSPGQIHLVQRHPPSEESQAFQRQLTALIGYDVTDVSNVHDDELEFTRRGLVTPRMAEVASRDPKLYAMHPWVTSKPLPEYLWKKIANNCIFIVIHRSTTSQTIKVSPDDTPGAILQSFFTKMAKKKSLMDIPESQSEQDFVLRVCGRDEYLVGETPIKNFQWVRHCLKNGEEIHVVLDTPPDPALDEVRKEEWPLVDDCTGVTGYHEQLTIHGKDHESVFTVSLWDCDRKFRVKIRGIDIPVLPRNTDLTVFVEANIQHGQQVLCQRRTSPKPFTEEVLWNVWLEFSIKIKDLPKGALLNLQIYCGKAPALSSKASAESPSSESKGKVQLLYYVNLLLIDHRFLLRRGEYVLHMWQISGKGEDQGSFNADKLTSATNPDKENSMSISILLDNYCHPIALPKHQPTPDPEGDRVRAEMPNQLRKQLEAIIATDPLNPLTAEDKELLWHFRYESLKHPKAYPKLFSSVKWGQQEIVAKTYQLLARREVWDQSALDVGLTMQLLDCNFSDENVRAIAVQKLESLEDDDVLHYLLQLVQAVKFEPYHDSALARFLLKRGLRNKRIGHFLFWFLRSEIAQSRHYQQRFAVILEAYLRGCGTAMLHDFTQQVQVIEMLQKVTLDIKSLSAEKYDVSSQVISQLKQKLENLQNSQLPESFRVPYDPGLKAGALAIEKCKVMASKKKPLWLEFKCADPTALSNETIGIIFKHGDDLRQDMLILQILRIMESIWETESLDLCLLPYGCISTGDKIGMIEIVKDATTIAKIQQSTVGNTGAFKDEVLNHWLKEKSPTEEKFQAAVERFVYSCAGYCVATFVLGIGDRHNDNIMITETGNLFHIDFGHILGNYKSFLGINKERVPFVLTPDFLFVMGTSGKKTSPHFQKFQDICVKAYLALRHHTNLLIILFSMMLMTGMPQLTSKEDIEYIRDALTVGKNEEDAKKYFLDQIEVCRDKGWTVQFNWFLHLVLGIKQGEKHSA

As usually defined, the IC50 is the concentration at which inhibition is half-maximal. High values mean a need for much substance, low ones inhibition by little substance. The half-life is how long it takes for the measured level to halve. Turning to `Cc1ccc([N+](=O)[O-])cc1S(=O)(=O)c1nc(-c2cnc3ccc(Cl)cn23)cs1.Cl`, the IC50 in series [1] came out at 2.8 nM; in series [2], 170 nM; in series [3], 230 nM; in series [4], 100 nM; in the series with HeLa [6], 210 nM; in the series on A375 (human) it was 140 nM. Moreover, the Activity in the series on HeLa [5] amounted to 37%. For the same compound, in series [7], the half-life is 2.6 h.
For the compound `Cc1ccc([N+](=O)[O-])cc1S(=O)(=O)n1ccc(-c2c(C)nc3ccc(Br)cn23)n1`, the half-inhibitory concentration (IC50) in series [1] amounted to 3.1 nM; in the series on A375 (human) it was 730 nM.
For `O=c1cc(N2CCOCC2)oc2c(-c3ccccc3)cccc12` [LY-294002], the concentration for half-maximal inhibition (IC50) came out at 2100 nM in series [4] and 8400 nM with A375 (human).
Turning to `Cc1ccc([N+](=O)[O-])cc1S(=O)(=O)n1ccc(-c2c(C)nc3ccc(Cl)cn23)n1`, the IC50 is 2.8 nM in series [1] and 830 nM with A375 (human).
For the compound `O=[N+]([O-])c1ccc(CO)c([S+]([O-])c2nc(-c3cnc4ccc(Cl)cn34)cs2)c1` (centres undefined), the half-inhibitory concentration (IC50) in series [1] is 20 nM; in the series on A375 (human), 19000 nM.
For `Cc1ccc([N+](=O)[O-])cc1Sc1nc(-c2cnc3ccc(Cl)cn23)cs1`, in that order: 82 nM and 3370 nM.
In the case of `Cc1nc2ccc(Cl)cn2c1-c1ccn(S(=O)(=O)c2cccc([N+](=O)[O-])c2)n1`, in series [1], half-maximal inhibition (IC50) was put at 280 nM.
On the same count and under the same terms, to `Cc1nc2ccc(Cl)cn2c1-c1ccn(S(=O)(=O)c2ccc([N+](=O)[O-])cc2)n1` belongs over 30000 nM; to `Cc1nc2ccc(Cl)cn2c1-c1ccn(S(=O)(=O)c2ccc(F)cc2)n1`, 760 nM.
On to `Cc1ccc([N+](=O)[O-])cc1[S+]([O-])c1nc(-c2cnc3ccc(Cl)cn23)cs1` (centres undefined), for which the concentration for half-maximal inhibition (IC50) in series [1] was 31 nM; in the series on A375 (human), 270 nM.
For `Cc1nc2ccccn2c1-c1ccn(S(=O)(=O)c2ccc(F)cc2)n1`, in that order: 670 nM and 23000 nM.
For `Cc1ccc([N+](=O)[O-])cc1S(=O)(=O)n1ccc(-c2cnc3ccc(Cl)cn23)c1`, in that order: 100 nM and 12000 nM.
As for `Cc1ccc([N+](=O)[O-])cc1S(=O)(=O)n1ccc(-c2cnc3ccc(Br)cn23)n1`, the IC50 in series [1] was 1.8 nM; in the series with A375 (human), 170 nM.

These data come from ChEMBL document CHEMBL1144502, “Synthesis and biological evaluation of imidazo[1,2-a]pyridine derivatives as novel PI3 kinase p110alpha inhibitors” (Bioorg Med Chem, 2007).
